ASAP1 inh = blocks human ASAP1-stimulated Arf1 GTP hydrolysis; Q9ULH1; GDP FP detection; inhibition, % at 16.5 µM; 0.19% of 360,000 active; AID 624377;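 also: 0% = vehicle with enzyme and substrate and 100% = no enzyme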
Target sequence (Q9ULH1 325-724 limits assumed): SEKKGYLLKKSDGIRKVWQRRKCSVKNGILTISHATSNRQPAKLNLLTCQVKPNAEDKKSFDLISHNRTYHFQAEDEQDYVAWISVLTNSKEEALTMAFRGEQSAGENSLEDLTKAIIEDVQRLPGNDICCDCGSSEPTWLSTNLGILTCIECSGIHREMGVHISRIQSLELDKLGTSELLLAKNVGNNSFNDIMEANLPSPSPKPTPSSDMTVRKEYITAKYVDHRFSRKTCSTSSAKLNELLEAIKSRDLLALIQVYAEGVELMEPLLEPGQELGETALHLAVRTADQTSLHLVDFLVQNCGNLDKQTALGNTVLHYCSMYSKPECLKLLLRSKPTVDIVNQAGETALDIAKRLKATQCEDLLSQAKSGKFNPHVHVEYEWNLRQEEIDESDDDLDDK
LEDGF integ inh = blocks HIV-1 LEDGF/p75-dependent DNA integration; 0.64% of 370,000 active; inhibition, % at 3.7 µM; TR-FRET IN-LEDGF/p75 DNA integration, Eu/Cy5;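 active = inhibition above the screen-wide mean plus 3 SD, cut at about 13% in these data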;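 also: signal is the Cy5 over europium emission ratio at 671 and 618 nm; 0% = plate median of compound wells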
TDP2 absorb = blocks human TDP2 phosphodiesterase activity. O95551. recombinant TDP2, T5PNP hydrolysis, p-nitrophenol absorbance 415 nm. inhibition, % at 12.8 µM. 0.34% of 370,000 active. AID 720702;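 active = inhibition above the mean of all tested compounds plus 3 SD, set per campaign, cut at about 25% in these data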;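 also: 0% = DMSO with enzyme and 100% = buffer with substrate but no TDP2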
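Assay system: recombinant human TDP2 / Reagent: T5PNP substrate at 5 mM, a TopII-DNA adduct mimic / Measured by: epi absorbance from released p-nitrophenol / Evaluation: % inhibition relative to enzyme-containing and enzyme-free wells / Control set: enzyme-free and DMSO wells / Replicates: each compound tested once, singlicate / Schedule: enzyme reaction with compound for 2 h at 37 °C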
CASP6 VEID inh = caspase-6 (human) enzyme inhibition. P55212. inhibition, % at 12.5 µM. 0.53% of 350,000 active. purified caspase-6, Z-VEID-R110 cleavage fluorescence. AID 686996;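 active = mean inhibition across replicates at least about 35%, with every replicate also reaching that limit, limit read from the data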;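 also: 0% = median of neutral control wells and 100% = no fluorescence left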
ARFGAP1 inh = inhibits rat ARF GTPase activating protein 1; Arfgap1-stimulated ARF1 GTP hydrolysis, GDP FP detection; inhibition, % at 16.5 µM; 0.26% of 360,000 active; AID 651572;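 active = inhibition above a per-plate limit, mean inhibition of low control wells plus 3 SD, cut at about 25% in these data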;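 also: 0% = DMSO wells with enzyme and 100% = wells lacking Arfgap1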
Target sequence (Q62848 1-136 limits assumed): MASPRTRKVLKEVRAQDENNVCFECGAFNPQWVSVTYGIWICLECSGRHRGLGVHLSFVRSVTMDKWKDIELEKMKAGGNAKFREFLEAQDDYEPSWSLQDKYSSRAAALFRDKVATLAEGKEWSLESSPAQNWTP
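Assay system: purified rat His6-Arfgap1 residues 1-136 (GAP domain); Reagent: human Δ17 ARF1 bound to GTP; Dosing: 16.5 µM single point, 1.26% DMSO; Times: GTP hydrolysis reaction 2 h at 25 °C; Signal: FP, GDP Alexa 633 tracer displaced from anti-GDP antibody, 620/688 nm; Measure: % inhibition from polarization.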
TDP2 inh conf = confirmation of human TDP2 inhibitors | shares compounds with TDP2 absorb | recombinant human TDP2, absorbance read-out | inhibition, % at 12.8 µM | 22% of 1,100 active;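 also: 0% = vehicle with enzyme and 100% = no enzyme buffer only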
The depositor's hits bear a star; . = no result shown. An excerpt weighted towards active compounds, which were near 1.3% of everything screened. Rule as the data show it, unless noted: active = inhibition above about 25%; inactive = the rest.

SMILES	ASAP1 inh	LEDGF integ inh	TDP2 absorb	CASP6 VEID inh	ARFGAP1 inh	TDP2 inh conf
Cc1ccc(-n2nc3c(c2NC(=O)C2CC2)CS(=O)(=O)C3)cc1	-13	0	27*	-1	10	7
C=CCn1c(N)c(C(=O)NCC2CCCO2)c2nc3ccccc3nc21 (stereo unspecified)	17	3	35*	.	10	-8
Cc1cc(NC(=O)CN(C)CCOc2ccccc2)ccc1Br	10	2	3	-4	9	.
CCOc1cccc(C(c2c(C)n(C)n(-c3ccccc3)c2=O)c2c(C)n(C)n(-c3ccccc3)c2=O)c1OC	9	-2	3	-5	-1	.
Cc1ccc(S(=O)(=O)N(C)C[C@@H]2Oc3c(NS(=O)(=O)c4cccs4)cccc3C(=O)N([C@H](C)CO)C[C@H]2C)cc1	.	.	.	3	.	.
COc1ccc(CCNC(=O)Cn2c(=O)n(CCCC(=O)NCc3ccco3)c(=O)c3sccc32)cc1OC	-7	3	27*	-2	-7	3
COC(=O)c1noc(C)c1-c1ccnn1C(=O)c1ccc(C)cc1	-7	0	25*	1	-3	-3
COc1ccccc1CN1C(=O)C(Cc2ccccc2)ON=C1c1ncccc1C (stereo unspecified)	9	-3	-13	-1	4	.
CC(C)(C)c1nnc2sc(SCC(=O)NCc3ccco3)nn2c1=O	-8	2	-9	6	-6	.
O=C(O)C[C@H]1CC[C@H]2[C@@H](COC[C@@H](O)CN2S(=O)(=O)c2ccc(F)cc2)O1	.	.	.	2	.	.
CCS(=O)(=O)c1nc(S(=O)(=O)c2ccc(C)cc2)c(N2CCN(CCO)CC2)s1	-10	0	25*	-1	-1	4
CCOC(=O)C1=C(COC(=O)/C=C/c2ccc([N+](=O)[O-])cc2)NC(=O)NC1C (stereo unspecified)	-2	-3	-6	0	4	.
O=C1C(NS(=O)(=O)c2cccs2)=C(N2CCN(Cc3ccccc3)CC2)C(=O)c2ccccc21	-9	1	40*	17	-6	9
Cc1ccc(C)c(CN2CCSCC2)c1	-7	-5	26*	0	3	4
Cc1ccc(OCCN2CCCC2)cc1	-6	0	25*	-7	-10	11
Cc1nn(-c2ccccc2)c(Cl)c1C1C(C#N)=C(N)Oc2c1c(C)nn2-c1ccccc1 (stereo unspecified)	-2	2	27*	.	8	9
Cc1ccc(NC(=O)CCSc2nnc(C)o2)cc1	-6	0	28*	-1	2	6
O=c1c2ccccc2nc(/C=C/c2cccnc2)n1CCc1ccccc1	3	3	-10	6	15	.
O=C(NC1CCCC1)C(c1ccc(N2CCOCC2)cc1)N(Cc1ccccc1)C(=O)c1ccco1 (stereo unspecified)	3	-1	32*	.	-17	-7
COc1cccc(N(CC(=O)NC2CCCCC2)C(=O)CCC(=O)Nc2nccs2)c1	-12	2	29*	1	2	4
CCC(=O)c1ccc(OCC(=O)OCC(=O)c2c(N)n(C)c(=O)n(C)c2=O)cc1	-3	0	2	-1	5	.
O=C1C(Cl)=C(NCCN2CCOCC2)C(=O)c2ccccc21	3	1	31*	70*	7	9
CCc1ccc(S(=O)(=O)Nc2cc(SCC(=O)O)c(O)c3ccccc23)cc1	-1	6	51*	67*	14	35*
O=C1C=CC(=O)N1CCCCCCN1C(=O)C=CC1=O	0	-2	3	.	3	.
COc1ccccc1-c1csc(C(NC(C)=O)c2ccccc2)n1 (stereo unspecified)	-5	-1	-2	1	-2	.
SMILES	ASAP1 inh	LEDGF integ inh	TDP2 absorb	CASP6 VEID inh	ARFGAP1 inh	TDP2 inh conf
COCCn1nnnc1CN1CCOCC1	-16	2	-6	0	5	.
O=C(CCCOc1ccccc1)N1CCN(S(=O)(=O)c2ccc(Cl)cc2)CC1	-13	1	2	3	-18	.
CNC(=O)C(=O)Nc1c(O)c2ccccc2[nH]c1=O	-1	-2	27*	-2	-1	-3
Cc1cc(Cl)ccc1OCC(=O)NCCC(=O)O	6	1	4	1	13	.
COc1ccccc1N1CCN(S(=O)(=O)c2ccc3c(c2)NC(=O)C(C)S3)CC1 (stereo unspecified)	-4	4	-20	-5	10	.
COc1ccccc1/C=c1\sc2nc(-c3ccccc3OC)nn2c1=O	6	4	6	.	6	.
COc1ccc(C(=O)N2CCN(S(=O)(=O)N3CCOCC3)CC2)cc1OC	-7	-4	-1	.	3	.
CCOc1ccc2nc(/N=C/c3c(C)[nH]n(-c4ccccc4)c3=O)sc2c1	-14	2	35*	.	0	10
COc1cc(O)c(NC(C)=O)c2nonc12	-2	8	48*	9	14	24
Cn1ccc2c(N3c4ccccc4CCc4ccccc43)cc3c(c21)C1CCC3O1 (stereo unspecified)	-5	10	28*	0	0	3
Cc1nnn(-c2nonc2N)c1C(=O)N/N=C/c1ccccc1O	-7	-4	-10	.	19	.
Cc1ccc(C(=O)N/C(=C\c2ccc(-c3ccccc3[N+](=O)[O-])o2)C(=O)NCCN(C)C)cc1	1	2	25*	3	0	19
O=C(Nc1ccc(Cl)cc1)N[C@H]1CC[C@H](CCn2cc(-c3ccccc3F)nn2)O[C@@H]1CO	-2	-2	-8	-1	17	.
O=C(Cn1ncc2c1-c1ccccc1OC2)N1CCN(Cc2ccccc2)CC1	2	2	29*	-1	-3	10
CCOC(=O)c1c(NC(=O)c2ccco2)n(C2CCCCC2)c2nc3ccccc3nc12	24	8	60*	.	9	60*
Cc1[nH]n(-c2ccccc2)c(=O)c1/C=N/NC(=O)COc1ccccc1[N+](=O)[O-]	1	1	-1	-7	-12	.
O=C(NCc1ccncc1)c1ccc(Oc2ccccc2)cc1	9	3	10	3	6	.
Cc1ccc(S(=O)(=O)Cc2ccc(C(=O)NCCc3ccccc3)o2)cc1	-1	1	4	2	4	.
CN(C)c1cccc(C(=O)OCC(=O)N(Cc2ccccc2)C2CCS(=O)(=O)C2)c1 (stereo unspecified)	4	6	38*	-3	9	-11
C=C(CCO)C1=CCN(S(=O)C(C)(C)C)[C@H]1CCO (stereo partly specified)	-6	-3	-4	-1	0	.
COc1ccc(Cl)cc1-c1cc(C(=O)Nc2ccc(F)cc2)[nH]n1	5	-2	-2	9	17	.
CCOC(=O)C1CCN(S(=O)(=O)c2cc(C(=O)N3CCCCC3)ccc2OC)CC1	16	2	25*	4	5	-1
Cc1[nH]n(-c2ccccc2)c(=O)c1/C=N/N1C(=O)c2ccc3c4c(ccc(c24)C1=O)CC3	4	2	28*	.	0	-9
COc1ccc2ccc3c(c2c1)N=C[C@]1(O3)N(C)c2ccccc2C1(C)C	2	7	41*	3	-12	0
Cc1cc(Cl)c(OCCOCCN2CCN(C)CC2)c(Br)c1	13	7	34*	-24	-14	9
Cc1cc(C)c(NC(=O)CSc2nnc(CN3CCOCC3)n2C)c(C)c1	-9	-1	26*	2	-7	9

Source: PubChem
